The source made the active and inactive calls. The calls are words filed in the database; no cut-off is given here.

For the first experiment, the system named is Penicillium roqueforti. In words: Antifungal activity against Penicillium roqueforti NCIM 712 at 100 ug/ml by agar cup plate method. Type of experiment: functional.
Settings: not given
The method, boiled down:
(§1)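 Agar cup plate assay. Strains were obtained from NCL Pune, India, and test compounds were dissolved in DMF. Values are reported as mean (SEM).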
Regarding `Cc1cc(=O)oc2cc(/N=C/c3ccc(N(C)C)cc3)ccc12`, the “inhibition zone (IZ)” value was “inactive”.
On the same count and under the same terms, to `Cc1cc(=O)oc2cc(N3C(=O)CSC3c3ccc(N(C)C)cc3)ccc12` (stereo not drawn) belongs “inactive”.

Still in this experiment, the particulars now being: read-out: IZ.
With `Cc1ccc(C2SCC(=O)N2c2ccc3c(C)cc(=O)oc3c2)cc1` (stereo not drawn), the zone of inhibition at 100 µg/mL stood at 6 mm.
On to `Cc1cc(=O)oc2cc(/N=C/c3ccco3)ccc12`, for which the zone of inhibition at 100 µg/mL stood at 6 mm.
Still for that read-out and setting: the same measure for `Cc1cc(=O)oc2cc(N3C(=O)CSC3c3ccccc3O)ccc12` (stereo not drawn): 11 mm; for `Cc1cc(=O)oc2cc(/N=C/c3cccc([N+](=O)[O-])c3)ccc12`: 4 mm; for `Cc1ccc(/C=N/c2ccc3c(C)cc(=O)oc3c2)cc1`: 7 mm.
Same read-out and setting: the same measure for `Cc1cc(=O)oc2cc(N3C(=O)CSC3c3ccc(F)cc3)ccc12` (stereo not drawn): 19 mm.
In the case of `Cc1cc(=O)oc2cc(N3C(=O)CSC3c3ccco3)ccc12` (stereo not drawn), the zone of inhibition at 100 µg/mL is 5 mm.
Same read-out and setting: to `COc1ccc(/C=N/c2ccc3c(C)cc(=O)oc3c2)cc1` belongs 14 mm; to `Cc1cc(=O)oc2cc(N3C(=O)CSC3c3cccc([N+](=O)[O-])c3)ccc12` (stereo not drawn), 3 mm; to `Cc1cc(=O)oc2cc(/N=C/c3ccccc3O)ccc12`, 10 mm.

Another experiment relates to Delftia acidovorans. In words: Antibacterial activity against Pseudomonas desmolytica NCIM 2028 at 100 ug/ml by agar cup plate method. Type of experiment: functional.
Settings: not given
The method, boiled down:
as §1
In the case of `Cc1cc(=O)oc2cc(N3C(=O)CSC3c3ccccc3O)ccc12` (stereo not drawn), the “inhibition zone (IZ)” value is “inactive”.
Regarding `COc1ccc(/C=N/c2ccc3c(C)cc(=O)oc3c2)cc1`, the “inhibition zone (IZ)” value was “inactive”.
On the same count and under the same terms, the same measure for `Cc1cc(=O)oc2cc(/N=C/c3ccccc3O)ccc12`: “inactive”.

Staying with this experiment, now noted: read-out: IZ.
As for `Cc1ccc(C2SCC(=O)N2c2ccc3c(C)cc(=O)oc3c2)cc1` (stereo not drawn), the zone of inhibition at 100 µg/mL stood at 15 mm.
As for `Cc1cc(=O)oc2cc(/N=C/c3ccco3)ccc12`, the zone of inhibition at 100 µg/mL was 7 mm.
Turning to `Cc1cc(=O)oc2cc(/N=C/c3ccc(N(C)C)cc3)ccc12`, the zone of inhibition at 100 µg/mL is 8 mm.
Same read-out and setting: the same measure for `Cc1cc(=O)oc2cc(/N=C/c3cccc([N+](=O)[O-])c3)ccc12`: 10 mm.
On to `Cc1ccc(/C=N/c2ccc3c(C)cc(=O)oc3c2)cc1`, for which the zone of inhibition at 100 µg/mL came to 11 mm.
The same measure, in the same setting: the same measure for `Cc1cc(=O)oc2cc(N3C(=O)CSC3c3ccc(F)cc3)ccc12` (stereo not drawn): 13 mm.
Still for that read-out and setting: the same measure for `Cc1cc(=O)oc2cc(N3C(=O)CSC3c3ccco3)ccc12` (stereo not drawn): 6 mm.
Still for that read-out and setting: the same measure for `Cc1cc(=O)oc2cc(N3C(=O)CSC3c3cccc([N+](=O)[O-])c3)ccc12` (stereo not drawn): 9 mm; for `Cc1cc(=O)oc2cc(N3C(=O)CSC3c3ccc(N(C)C)cc3)ccc12` (stereo not drawn): 7 mm.

The subject of a further experiment is Staphylococcus aureus. Briefly: Antibacterial activity against Staphylococcus aureus NCIM 2602 at 100 ug/ml by agar cup plate method. As to conditions: read-out: IZ.
`Cc1ccc(C2SCC(=O)N2c2ccc3c(C)cc(=O)oc3c2)cc1` (stereo not drawn): the zone of inhibition at 100 µg/mL turned out to be 6 mm.
Still for that read-out and setting: to `Cc1cc(=O)oc2cc(/N=C/c3ccc(N(C)C)cc3)ccc12` belongs 6 mm; to `Cc1cc(=O)oc2cc(N3C(=O)CSC3c3ccccc3O)ccc12` (stereo not drawn), 4 mm; to `Cc1cc(=O)oc2cc(/N=C/c3cccc([N+](=O)[O-])c3)ccc12`, 15 mm.
As to `Cc1ccc(/C=N/c2ccc3c(C)cc(=O)oc3c2)cc1`, the zone of inhibition at 100 µg/mL was 7 mm.
Consider `Cc1cc(=O)oc2cc(N3C(=O)CSC3c3ccc(F)cc3)ccc12` (stereo not drawn), for which the zone of inhibition at 100 µg/mL stood at 20 mm.
The same measure, in the same setting: the same measure for `COc1ccc(/C=N/c2ccc3c(C)cc(=O)oc3c2)cc1`: 13 mm.
Still for that read-out and setting: the same measure for `Cc1cc(=O)oc2cc(N3C(=O)CSC3c3cccc([N+](=O)[O-])c3)ccc12` (stereo not drawn): 19 mm; for `Cc1cc(=O)oc2cc(/N=C/c3ccccc3O)ccc12`: 3 mm; for `Cc1cc(=O)oc2cc(N3C(=O)CSC3c3ccc(N(C)C)cc3)ccc12` (stereo not drawn): 5 mm.

The subject of a further experiment is Bacillus subtilis. Briefly: Antibacterial activity against Bacillus subtilis NCIM 2613 at 100 ug/ml by agar cup plate method. As to conditions: read-out: IZ.
As for `Cc1ccc(C2SCC(=O)N2c2ccc3c(C)cc(=O)oc3c2)cc1` (stereo not drawn), the zone of inhibition at 100 µg/mL is 8 mm.
The same measure, in the same setting: to `Cc1cc(=O)oc2cc(/N=C/c3ccc(N(C)C)cc3)ccc12` belongs 14 mm; to `Cc1cc(=O)oc2cc(N3C(=O)CSC3c3ccccc3O)ccc12` (stereo not drawn), 8 mm; to `Cc1cc(=O)oc2cc(/N=C/c3cccc([N+](=O)[O-])c3)ccc12`, 20 mm.
The same measure, in the same setting: the same measure for `Cc1ccc(/C=N/c2ccc3c(C)cc(=O)oc3c2)cc1`: 9 mm; for `Cc1cc(=O)oc2cc(N3C(=O)CSC3c3ccc(F)cc3)ccc12` (stereo not drawn): 28 mm.
Same read-out and setting: to `COc1ccc(/C=N/c2ccc3c(C)cc(=O)oc3c2)cc1` belongs 21 mm; to `Cc1cc(=O)oc2cc(N3C(=O)CSC3c3cccc([N+](=O)[O-])c3)ccc12` (stereo not drawn), 27 mm; to `Cc1cc(=O)oc2cc(/N=C/c3ccccc3O)ccc12`, 7 mm.
For `Cc1cc(=O)oc2cc(N3C(=O)CSC3c3ccc(N(C)C)cc3)ccc12` (stereo not drawn), the zone of inhibition at 100 µg/mL was 13 mm.

The subject of a further experiment is Aspergillus niger. Briefly: Antifungal activity against Aspergillus niger NCIM 813 at 100 ug/ml by agar cup plate method.
Settings: not given
The experiment is classed as functional. The method, boiled down: as §1
Take `Cc1cc(=O)oc2cc(/N=C/c3ccco3)ccc12`: the “inhibition zone (IZ)” value is “inactive”.
Still for that read-out and setting: the same measure for `Cc1cc(=O)oc2cc(/N=C/c3ccc(N(C)C)cc3)ccc12`: “inactive”; for `Cc1cc(=O)oc2cc(/N=C/c3cccc([N+](=O)[O-])c3)ccc12`: “inactive”.
The same measure, in the same setting: to `Cc1cc(=O)oc2cc(N3C(=O)CSC3c3ccco3)ccc12` (stereo not drawn) belongs “inactive”; to `Cc1cc(=O)oc2cc(N3C(=O)CSC3c3cccc([N+](=O)[O-])c3)ccc12` (stereo not drawn), “inactive”.
Same read-out and setting: the same measure for `Cc1cc(=O)oc2cc(N3C(=O)CSC3c3ccc(N(C)C)cc3)ccc12` (stereo not drawn): “inactive”.

Still in this experiment, the particulars now being: read-out: IZ.
Regarding `Cc1ccc(C2SCC(=O)N2c2ccc3c(C)cc(=O)oc3c2)cc1` (stereo not drawn), the zone of inhibition at 100 µg/mL was determined as 3 mm.
Still for that read-out and setting: the same measure for `Cc1cc(=O)oc2cc(N3C(=O)CSC3c3ccccc3O)ccc12` (stereo not drawn): 7 mm; for `Cc1ccc(/C=N/c2ccc3c(C)cc(=O)oc3c2)cc1`: 3 mm; for `Cc1cc(=O)oc2cc(N3C(=O)CSC3c3ccc(F)cc3)ccc12` (stereo not drawn): 13 mm.
On the same count and under the same terms, to `COc1ccc(/C=N/c2ccc3c(C)cc(=O)oc3c2)cc1` belongs 9 mm; to `Cc1cc(=O)oc2cc(/N=C/c3ccccc3O)ccc12`, 6 mm.

The test system of the next experiment is Escherichia coli. In words: Antibacterial activity against Escherichia coli NCIM 2666 at 100 ug/ml by agar cup plate method. Type of experiment: functional.
Settings: not given
The method, boiled down:
as §1
For `Cc1cc(=O)oc2cc(N3C(=O)CSC3c3ccccc3O)ccc12` (stereo not drawn), the “inhibition zone (IZ)” value is “inactive”.
The same measure, in the same setting: the same measure for `Cc1cc(=O)oc2cc(/N=C/c3ccccc3O)ccc12`: “inactive”.

The same experiment, now with this note: read-out: IZ.
In the case of `Cc1ccc(C2SCC(=O)N2c2ccc3c(C)cc(=O)oc3c2)cc1` (stereo not drawn), the zone of inhibition at 100 µg/mL amounted to 20 mm.
Same read-out and setting: to `Cc1cc(=O)oc2cc(/N=C/c3ccco3)ccc12` belongs 12 mm; to `Cc1cc(=O)oc2cc(/N=C/c3ccc(N(C)C)cc3)ccc12`, 8 mm; to `Cc1cc(=O)oc2cc(/N=C/c3cccc([N+](=O)[O-])c3)ccc12`, 9 mm.
As for `Cc1ccc(/C=N/c2ccc3c(C)cc(=O)oc3c2)cc1`, the zone of inhibition at 100 µg/mL stood at 10 mm.
Still for that read-out and setting: the same measure for `Cc1cc(=O)oc2cc(N3C(=O)CSC3c3ccc(F)cc3)ccc12` (stereo not drawn): 18 mm; for `Cc1cc(=O)oc2cc(N3C(=O)CSC3c3ccco3)ccc12` (stereo not drawn): 13 mm.
On the same count and under the same terms, the same measure for `COc1ccc(/C=N/c2ccc3c(C)cc(=O)oc3c2)cc1`: 7 mm; for `Cc1cc(=O)oc2cc(N3C(=O)CSC3c3cccc([N+](=O)[O-])c3)ccc12` (stereo not drawn): 10 mm.
In the case of `Cc1cc(=O)oc2cc(N3C(=O)CSC3c3ccc(N(C)C)cc3)ccc12` (stereo not drawn), the zone of inhibition at 100 µg/mL worked out at 10 mm.

(Values after ChEMBL document CHEMBL1154632, “Synthesis and antimicrobial activity of 7-(2-substituted phenylthiazolidinyl)-benzopyran-2-one derivatives” (2010).)
